Values after ≈ are worked out from the molar mass of the structure shown.
What was measured:
Candida albicans [1] = experiment: Antifungal activity against Candida albicans ATCC 24433 after 24 to 36 hrs by broth microdilution method; assay type: functional, organism-based
Outline: (§1)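 CLSI broth microdilution against yeasts (M27-A3) and filamentous fungi (M38-A2). Read-outs: IC50 (concentration giving 50% growth inhibition), MIC, and MFC (minimum fungicidal concentration), all in μg/mL. Assay done twice in triplicate.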

Candida albicans [2] = experiment: Antifungal activity against Candida albicans ATCC 24433 after 72 hrs by broth microdilution method; assay type: functional; details: ATCC 24433, 72 h; outline: as §1
Candida albicans [3] = experiment: Antifungal activity against Candida albicans ATCC 10231 after 24 to 36 hrs by broth microdilution method; assay type: functional, organism-based; outline: as §1
Candida albicans [4] = experiment: Antifungal activity against Candida albicans ATCC 10231 after 72 hrs by broth microdilution method; assay type: functional; details: ATCC 10231, 72 h; outline: as §1
Cryptococcus neoformans [5] = experiment: Antifungal activity against Cryptococcus neoformans ATCC 34664 after 24 to 36 hrs by broth microdilution method; assay type: functional, organism-based; outline: as §1
Cryptococcus neoformans [6] = experiment: Antifungal activity against Cryptococcus neoformans ATCC 34664 after 72 hrs by broth microdilution method; assay type: functional; details: ATCC 34664, 72 h; outline: as §1
Nakaseomyces glabratus [7] = experiment: Antifungal activity against Candida glabrata NCYC 388 after 24 to 36 hrs by broth microdilution method; assay type: functional, organism-based; outline: as §1
Nakaseomyces glabratus [8] = experiment: Antifungal activity against Candida glabrata NCYC 388 after 72 hrs by broth microdilution method; assay type: functional; details: NCYC 388, 72 h; outline: as §1
Candida tropicalis [9] = experiment: Antifungal activity against Candida tropicalis ATCC 750 after 24 to 36 hrs by broth microdilution method; assay type: functional, organism-based; outline: as §1
Candida tropicalis [10] = experiment: Antifungal activity against Candida tropicalis ATCC 750 after 72 hrs by broth microdilution method; assay type: functional; details: ATCC 750, 72 h; outline: as §1
Aspergillus niger [11] = experiment: Antifungal activity against Aspergillus niger ATCC 10578 after 48 hrs by broth microdilution method; assay type: functional, organism-based; details: ATCC 10578, 48 h; outline: as §1
Aspergillus niger [12] = experiment: Antifungal activity against Aspergillus niger ATCC 10578 after 72 hrs by broth microdilution method; assay type: functional; details: ATCC 10578, 72 h; outline: as §1
[13] = Toxicity in human RBC assessed as hemolysis upto 128 ug/ml; assay type: cell-based; details: erythrocyte
[14] = Metabolic stability in mouse liver microsomes after 30 mins by LC-MS/MS analysis; assay type: ADME; details: read-out: Stability
Outline: (§2)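 Test compounds were incubated 30 min with liver microsomes (human or mouse, per line), and values are reported as % metabolic stability after 30 min.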

[15] = Metabolic stability in human liver microsomes after 30 mins by LC-MS/MS analysis; assay type: ADME; details: read-out: Stability; outline: as §2

Row | Structure (SMILES) | IC50 (Candida albicans [1]) [mg/L] | MIC (Candida albicans [1]) [mg/L] | MFC (Candida albicans [2]) [mg/L] | IC50 (Candida albicans [3]) [mg/L] | MIC (Candida albicans [3]) [mg/L] | MFC (Candida albicans [4]) [mg/L] | IC50 (Cryptococcus neoformans [5]) [mg/L] | MIC (Cryptococcus neoformans [5]) [mg/L] | MFC (Cryptococcus neoformans [6]) [mg/L] | IC50 (Nakaseomyces glabratus [7]) [mg/L] | MIC (Nakaseomyces glabratus [7]) [mg/L] | MFC (Nakaseomyces glabratus [8]) [mg/L] | IC50 (Candida tropicalis [9]) [mg/L] | MIC (Candida tropicalis [9]) [mg/L] | MFC (Candida tropicalis [10]) [mg/L] | IC50 (Aspergillus niger [11]) [mg/L] | MIC (Aspergillus niger [11]) [mg/L] | MFC (Aspergillus niger [12]) [mg/L] | Activity [13] | further results
1 | CC(Cc1ccc([Si](C)(C)C)cc1)CN1CCSCC1 (centres undefined) | 0.245 (≈ 0.797 µM) | 1 (≈ 3.25 µM) | 8 (≈ 26 µM) | 0.5 (≈ 1.63 µM) | 1 (≈ 3.25 µM) | 2 (≈ 6.5 µM) | 0.8 (≈ 2.6 µM) | 2 (≈ 6.5 µM) | 64 (≈ 208 µM) | 0.25 (≈ 0.813 µM) | 0.5 (≈ 1.63 µM) | 8 (≈ 26 µM) | 0.25 (≈ 0.813 µM) | 2 (≈ 6.5 µM) | > 256 | 1 (≈ 3.25 µM) | 2 (≈ 6.5 µM) | > 256 | Non-toxic | 
2 | CC(Cc1ccc(C(C)(C)C)cc1)C(=O)N1CC[Si](C)(C)CC1 (centres undefined) |  | ≥ 256 | ≥ 256 |  | ≥ 256 | ≥ 256 |  | ≥ 256 | ≥ 256 |  | ≥ 256 | ≥ 256 |  | ≥ 256 | ≥ 256 |  | ≥ 256 | ≥ 256 |  | 
3 | CC(Cc1ccc([Si](C)(C)C)cc1)CN1CC[Si](C)(C)CC1 (centres undefined) | 1.25 (≈ 3.75 µM) | 4 (≈ 12 µM) | 8 (≈ 24 µM) | 0.45 (≈ 1.35 µM) | 1 (≈ 3 µM) | 4 (≈ 12 µM) | 1.98 (≈ 5.93 µM) | 8 (≈ 24 µM) | 64 (≈ 192 µM) | 1.75 (≈ 5.24 µM) | 8 (≈ 24 µM) | 16 (≈ 48 µM) | 44.8 (≈ 134 µM) | 64 (≈ 192 µM) | > 256 | 0.5 (≈ 1.5 µM) | 2 (≈ 5.99 µM) | > 256 | Non-toxic | remaining at 0.5 h [14]: 17.3%; remaining at 0.5 h [15]: 44.5%
4 | CCN(CC)CC(C)Cc1ccc([Si](C)(C)C)cc1 (centres undefined) | 3.75 (≈ 13.5 µM) | 8 (≈ 28.8 µM) | 32 (≈ 115 µM) | 0.57 (≈ 2.05 µM) | 2 (≈ 7.21 µM) | 4 (≈ 14.4 µM) | 1.5 (≈ 5.4 µM) | 4 (≈ 14.4 µM) | 32 (≈ 115 µM) | 1.85 (≈ 6.67 µM) | 4 (≈ 14.4 µM) | > 256 | 4.85 (≈ 17.5 µM) | 16 (≈ 57.7 µM) | 256 (≈ 922 µM) | 64 (≈ 231 µM) | 256 (≈ 922 µM) | > 256 |  | 
5 | CC(Cc1ccc(C(C)(C)C)cc1)CN1CC[Si](C)(C)CC1 (centres undefined) | 1.85 (≈ 5.83 µM) | 4 (≈ 12.6 µM) | 8 (≈ 25.2 µM) | 0.31 (≈ 0.976 µM) | 0.5 (≈ 1.57 µM) | 0.5 (≈ 1.57 µM) | 0.875 (≈ 2.76 µM) | 2 (≈ 6.3 µM) | 4 (≈ 12.6 µM) | 1.52 (≈ 4.79 µM) | 4 (≈ 12.6 µM) | 8 (≈ 25.2 µM) | 16 (≈ 50.4 µM) | 64 (≈ 202 µM) | 64 (≈ 202 µM) | 13.8 (≈ 43.5 µM) | 32 (≈ 101 µM) | 64 (≈ 202 µM) | Non-toxic | 
6 | OC(Cn1cncn1)(Cn1cncn1)c1ccc(F)cc1F [FLUCONAZOLE] | 0.73 (≈ 2.38 µM) | 2 (≈ 6.53 µM) | 4 (≈ 13.1 µM) | 4.21 (≈ 13.7 µM) | 8 (≈ 26.1 µM) | 16 (≈ 52.2 µM) | 4.6 (≈ 15 µM) | 32 (≈ 104 µM) | > 256 | 16 (≈ 52.2 µM) | 128 (≈ 418 µM) | > 256 | 64 (≈ 209 µM) | > 256 | > 256 | > 256 | > 256 | > 256 |  | 
7 | CCC(C)(C)c1ccc(CC(C)CN2CC[Si](C)(C)CC2)cc1 (centres undefined) | 1.68 (≈ 5.07 µM) | 4 (≈ 12.1 µM) | 16 (≈ 48.2 µM) | 0.28 (≈ 0.844 µM) | 0.5 (≈ 1.51 µM) | 64 (≈ 193 µM) | 1.4 (≈ 4.22 µM) | 2 (≈ 6.03 µM) | 4 (≈ 12.1 µM) | 1.47 (≈ 4.43 µM) | 4 (≈ 12.1 µM) | 4 (≈ 12.1 µM) | 13.8 (≈ 41.6 µM) | 64 (≈ 193 µM) | 256 (≈ 772 µM) | 0.16 (≈ 0.482 µM) | 0.5 (≈ 1.51 µM) | 64 (≈ 193 µM) |  | 
8 | CC(Cc1ccc(C(C)(C)C)cc1)CN1C[C@@H](C)O[C@@H](C)C1 (some centres undefined) [FENPROPIMORPH] | 0.21 (≈ 0.692 µM) | 0.5 (≈ 1.65 µM) | 4 (≈ 13.2 µM) | 0.833 (≈ 2.74 µM) | 2 (≈ 6.59 µM) | 2 (≈ 6.59 µM) | 0.25 (≈ 0.824 µM) | 1 (≈ 3.3 µM) | 64 (≈ 211 µM) | 0.25 (≈ 0.824 µM) | 1 (≈ 3.3 µM) | 128 (≈ 422 µM) | 0.125 (≈ 0.412 µM) | 2 (≈ 6.59 µM) | > 256 | 1 (≈ 3.3 µM) | 4 (≈ 13.2 µM) | > 256 | Non-toxic | 

Source: ChEMBL document CHEMBL3751707, “Silicon Incorporated Morpholine Antifungals: Design, Synthesis, and Biological Evaluation” (ACS Med Chem Lett, 2015)
